Data from ChEMBL document CHEMBL1212693, “Dorsomorphin inhibits BMP signals required for embryogenesis and iron metabolism” (Nat Chem Biol, 2008).
pIC50: −log10 of the molar value. Active and inactive are the calls of the source. The calls are words filed in the database; no cut-off is given here.

Columns and labels:
Danio rerio [1] = organism: Danio rerio; assay: Inhibition of BMPR1 in zebrafish assessed as penetrance of mild embryonic axis dorsalization at 10 uM treated continuously from 8 hrs post-fertilization measured at 48 hrs; design: scale not given: the % may be the effect or the level left
Method in brief: (§1)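 Compound added at the stated times and concentrations. Gross morphology scored visually at up to 48 h.p.f. for dorsalization of the embryonic axis.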

Mus musculus [2] = organism: Mus musculus; assay: Inhibition of BMPR1-mediated Smad-8 phosphorylation in BMP4-stimulated mouse BMPR2 deficient PASMC at 4 uM treated 30 mins before BMP4 measured after 30 mins by immunoblot analysis
Mus musculus [3] = organism: Mus musculus; assay: Inhibition of BMPR1-mediated MAPK p38 phosphorylation in BMP4-stimulated mouse PASMC treated 30 mins before BMP4 challenge measured after 30 mins by immunoblot analysis
Method in brief: (§2)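 Mouse PASMCs were held 24 h in 0.5% FCS RPMI, preincubated 30 min with a dose range of compound, then stimulated 30 min with BMP4. Phospho-SMAD1/5/8 and phospho-p38 were detected by immunoblot and quantitated by phosphorimager (RLU). IC50 was derived from a Hill plot of phospho-SMAD1/5/8 inhibition.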

Danio rerio [4] = organism: Danio rerio; assay: Inhibition of BMPR1 in zebrafish assessed as severity of embryonic axis dorsalization at 10 uM treated continuously from 4 hrs post-fertilization measured after 48 hrs; design: scale not given: the % may be the effect or the level left
Mus musculus [5] = organism: Mus musculus; assay: Inhibition of ALK3-mediated Id1 promoter activity in BMPR2 deficient mouse PASMC at 10 uM by immunoblot analysis
Method in brief: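 BMPR-II–deficient mouse PASMCs at 50% confluence co-transfected with Id1 promoter firefly luciferase (BRE-Luc, 0.3 µg), caALK2, caALK3 or caALK6 (0.6 µg), and pRL-TK Renilla (0.2 µg). Compound (4–10 µM) or vehicle added 1 h after transfection. Activity read as firefly/Renilla ratio by dual luciferase assay; n = 3, mean ± s.d.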

Danio rerio [6] = organism: Danio rerio; assay: Inhibition of BMPR1 in zebrafish assessed as penetrance of mild embryonic axis dorsalization at 10 uM treated continuously from 10 hrs post-fertilization measured at 48 hrs; design: scale not given: the % may be the effect or the level left; method in brief: as §1
Mus musculus [7] = organism: Mus musculus; assay: Inhibition of BMPR1-mediated Smad-8 phosphorylation in BMP6-stimulated mouse BMPR2 deficient PASMC at 4 uM treated 30 mins before BMP6 measured after 30 mins by immunoblot analysis
Danio rerio [8] = organism: Danio rerio; assay: Inhibition of BMPR1 in zebrafish assessed as penetrance of mild embryonic axis dorsalization at 10 uM treated at 6 to 8 hrs post-fertilization measured at 48 hrs; design: scale not given: the % may be the effect or the level left; method in brief: as §1
Mus musculus [9] = organism: Mus musculus; assay: (§3) Inhibition of BMPR1-mediated Smad-1 phosphorylation in BMP4-stimulated mouse PASMC treated 30 mins before BMP4 challenge measured after 30 mins by immunoblot analysis; method in brief: as §2
[10] = as §3; method in brief: as §2
Danio rerio [11] = organism: Danio rerio; assay: Inhibition of BMPR1 in zebrafish assessed as penetrance of moderate embryonic axis dorsalization at 0.2 uM treated at 3 hrs post-fertilization measured at 48 hrs; design: scale not given: the % may be the effect or the level left; method in brief: as §1
Danio rerio [12] = organism: Danio rerio; assay: Inhibition of BMPR1 in zebrafish assessed as penetrance of mild embryonic axis dorsalization at 10 uM treated at 2 to 6 hrs post-fertilization measured at 48 hrs; design: scale not given: the % may be the effect or the level left; method in brief: as §1
Danio rerio [13] = organism: Danio rerio; assay: Inhibition of BMPR1 in zebrafish assessed as penetrance of mild embryonic axis dorsalization at 2 uM treated at 3 hrs post-fertilization measured at 48 hrs; design: scale not given: the % may be the effect or the level left; method in brief: as §1
Mus musculus [14] = organism: Mus musculus; assay: Inhibition of BMPR1-mediated Smad-8 phosphorylation in BMP7-stimulated mouse PASMC at 4 uM treated 30 mins before BMP7 challenge measured after 30 mins by immunoblot analysis
Method in brief: (§4)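 Wild-type mouse PASMCs were kept in RPMI with 0.5% FCS for 24 h. They were preincubated with compound or vehicle for 30 min, then stimulated for 30 min with recombinant BMP2, BMP4, BMP6 or BMP7 at 10 ng ml−1. Lysates in SDS buffer were immunoblotted with anti-phospho-SMAD1/5/8. Total SMAD1 and α-tubulin served as loading controls, and bands were quantified by phosphorimager.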

Danio rerio [15] = organism: Danio rerio; assay: Inhibition of BMPR1 in zebrafish assessed as penetrance of moderate embryonic axis dorsalization at 1 uM treated at 3 hrs post-fertilization measured at 48 hrs; design: scale not given: the % may be the effect or the level left; method in brief: as §1
Mus musculus [16] = organism: Mus musculus; assay: Inhibition of ALK6-mediated Smad-1 phosphorylation in BMPR2 deficient mouse PASMC at 10 uM by immunoblot analysis
Method in brief: (§5)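 BMPR-II–deficient mouse PASMCs (RPMI, 10% FBS) transiently transfected with constitutively active ALK2, ALK3 or ALK6 cDNA, or plasmid-only control. Incubated with or without compound (10 µM). Extracts lysed in SDS buffer, run on SDS-PAGE and immunoblotted for phospho-SMAD1/5/8; quantitated by phosphorimager.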

Hep 3B2 = assay: Inhibition of hepcidin mRNA expression in human Hep3B cells at 4 uM […] by qRT-PCR analysis; format: functional; settings: 0.5 h
Mus musculus [17] = organism: Mus musculus; assay: Inhibition of ALK3-mediated Smad-1 phosphorylation in BMPR2 deficient mouse PASMC at 10 uM by immunoblot analysis; method in brief: as §5
Mus musculus [18] = organism: Mus musculus; assay: Inhibition of BMPR1-mediated Smad-5 phosphorylation in BMP7-stimulated mouse BMPR2 deficient PASMC at 4 uM treated 30 mins before BMP7 challenge measured after 30 mins by immunoblot analysis
Danio rerio [19] = organism: Danio rerio; assay: Inhibition of BMPR1 in zebrafish assessed as penetrance of mild embryonic axis dorsalization at 10 uM treated at 4 to 8 hrs post-fertilization measured at 48 hrs; design: scale not given: the % may be the effect or the level left; method in brief: as §1
Danio rerio [20] = organism: Danio rerio; assay: Inhibition of BMPR1 in zebrafish assessed as penetrance of normal embryonic axis dorsalization at 0.2 uM treated at 3 hrs post-fertilization measured at 48 hrs; design: scale not given: the % may be the effect or the level left
Danio rerio [21] = organism: Danio rerio; assay: Inhibition of BMPR1 in zebrafish assessed as penetrance of normal embryonic axis dorsalization at 1 uM treated at 3 hrs post-fertilization measured at 48 hrs; design: scale not given: the % may be the effect or the level left
C2C12 = assay: Inhibition of BMPR1-mediated osteoblast differentiation in BMP6-stimulated mouse C2C12 cells assessed as decrease in alkaline phosphatase level at 4 uM by spectrophotometry; format: cell-based
Method in brief: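 C2C12 cells were seeded at 2,000 per well in DMEM with 2% FBS and treated in quadruplicate with BMP4 or BMP6 plus compound or vehicle. After 5 d, cells were lysed in TBS with 1% Triton X-100. Lysates were incubated 1 h with p-nitrophenylphosphate and alkaline phosphatase was read as absorbance at 405 nm. Cell count was measured by CyQuant in parallel wells.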

Danio rerio [22] = organism: Danio rerio; assay: Toxicity in zebrafish assessed as morphological changes at 1 to 4 uM treated at 24 hrs post-fertilization measured on day 10 post-fertilization; format: organism-based; settings: in vivo
Method in brief: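 WT zebrafish embryos were raised in E3 containing phenylthiourea and exposed from 1 d.p.f. to compound (1–4 µM) or DMSO. From 5 d.p.f. larvae were fed 1 h every other day, with medium renewed after each feeding. At 10 d.p.f. they were calcein-stained and checked by brightfield microscopy for gross morphology and function.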

Mus musculus [23] = organism: Mus musculus; assay: Inhibition of BMPR1-mediated Smad-5 phosphorylation in BMP6-stimulated mouse PASMC at 4 uM treated 30 mins before BMP6 challenge measured after 30 mins by immunoblot analysis; method in brief: as §4
Danio rerio [24] = organism: Danio rerio; assay: Inhibition of BMPR1 in zebrafish assessed as penetrance of normal embryonic axis dorsalization at 10 uM treated continuously from 6 hrs post-fertilization measured at 48 hrs; design: scale not given: the % may be the effect or the level left
Danio rerio [25] = organism: Danio rerio; assay: Inhibition of BMPR1 in zebrafish assessed as increase in pax2a expression at 10 uM treated at 12 hrs post-fertilization measured at 48 hrs

Question: With c1cc(-c2cnn3cc(-c4ccc(OCCN5CCCCC5)cc4)cnc23)ccn1 [DORSOMORPHIN] as the molecule, how does the Activity (Danio rerio [1]) read?
Answer: The Activity was 85%.

Question: What about the inhibition (Mus musculus [2]) of the same molecule?
Answer: Its inhibition is “Active”.

Question: And the inhibition (Mus musculus [3])?
Answer: The inhibition was “inactive”.

Question: And the Activity (Danio rerio [4])?
Answer: The Activity was 0%.

Question: And the inhibition (Mus musculus [5])?
Answer: Its inhibition is “Dose-dependent effect”.

Question: What about the Activity (Danio rerio [6]) of the same molecule?
Answer: Its Activity is 0%.

Question: And the inhibition (Mus musculus [7])?
Answer: Its inhibition is “Active”.

Question: What about the Activity (Danio rerio [8]) of the same molecule?
Answer: The Activity was 95%.

Question: What about the inhibition (Mus musculus [9]) of the same molecule?
Answer: The inhibition was “Dose-dependent effect”.

Question: What about the pIC50 [10] of the same molecule?
Answer: The pIC50 was 6.33.

Question: And the Activity (Danio rerio [11])?
Answer: The Activity was 0%.

Question: What about the Activity (Danio rerio [12]) of the same molecule?
Answer: Its Activity is 17%.

Question: What about the Activity (Danio rerio [13]) of the same molecule?
Answer: Its Activity is 0%.

Question: And the inhibition (Mus musculus [14])?
Answer: The inhibition was “Active”.

Question: And the Activity (Danio rerio [15])?
Answer: The Activity was 0%.

Question: And the inhibition (Mus musculus [16])?
Answer: Its inhibition is “Active”.

Question: And the inhibition at 4 µM (Hep 3B2)?
Answer: The inhibition at 4 µM was 27%.

Question: And the inhibition (Mus musculus [17])?
Answer: The inhibition was “Active”.

Question: And the inhibition (Mus musculus [18])?
Answer: Its inhibition is “Active”.

Question: What about the Activity (Danio rerio [19]) of the same molecule?
Answer: The Activity was 65%.

Question: And the Activity (Danio rerio [20])?
Answer: Its Activity is 100%.

Question: What about the Activity (Danio rerio [21]) of the same molecule?
Answer: The Activity was 100%.

Question: What about the inhibition (C2C12) of the same molecule?
Answer: The inhibition was “Active”.

Question: What about the Activity (Danio rerio [22]) of the same molecule?
Answer: The Activity was “Non-toxic”.

Question: And the inhibition (Mus musculus [23])?
Answer: Its inhibition is “Active”.

Question: And the Activity (Danio rerio [24])?
Answer: Its Activity is 0%.

Question: What about the Activity (Danio rerio [25]) of the same molecule?
Answer: Its Activity is “Active”.
